Activity calls are given as the source filed them. No cut-off for these calls is given here.
Tests used:
[1] = Toxicity in dog assessed as ataxia at 45 mg/kg, po using spray-dried dispersion formulation measured after 45 mins; assay type: organism-based, Canis lupus familiaris; conditions: in vivo, 0.75 h
In short: (§1)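 Dogs received single escalating oral doses as a spray-dried dispersion (10% drug loading with HPMCAS-M). The dispersion was suspended in 0.5 wt% methylcellulose/0.5 wt% HPMCAS in 20 mM tris buffer, pH 7.4. One dog per sex per dose was used, and clinical signs were recorded.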

[2] = Toxicity in dog assessed as salivation at 45 mg/kg, po using spray-dried dispersion formulation measured after 45 mins; assay type: organism-based, Canis lupus familiaris; conditions: in vivo, 0.75 h
[3] = Toxicity in dog assessed as emesis at 3 mg/kg, po using spray-dried dispersion formulation; assay type: organism-based, Canis lupus familiaris; conditions: in vivo; in short: as §1
[4] = fAUC (0 to 24 hrs) in dog at 5 mg/kg, po using spray-dried dispersion formulation; assay type: ADME, organism-based, Canis lupus familiaris; conditions: in vivo
[5] = fCmax in dog at 1 mg/kg, po measured after 4 hrs using spray-dried dispersion formulation; assay type: ADME, organism-based, Canis lupus familiaris; conditions: in vivo
In short: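 Dogs from the crossover cardiovascular telemetry study (N=4), dosed orally at 0.3, 1 and 3 mg/kg; unbound Cmax extrapolated from 4 h post-dose in-life plasma samples.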

[6] = fAUC (0 to 24 hrs) in rat at 15 mg/kg, po administered for 14 days; assay type: ADME, organism-based; conditions: in vivo, 336 h, time 14 day
In short: (§2)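 2-week repeat oral dosing in rats, 0.5% methylcellulose formulation; N=4/sex/dose; doses 3, 10, 30 (males)/15 (females) mg/kg; unbound exposures reported per dose and sex.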

[7] = fCmax in rat at 30 mg/kg, po administered for 14 days; assay type: ADME, organism-based; conditions: in vivo, 336 h, time 14 day; in short: as §2
[8] = fCmax in rat at 3 mg/kg, po administered for 14 days; assay type: ADME, organism-based; conditions: in vivo, 336 h, time 14 day; in short: as §2
[9] = Unbound plasma concentration in scopolamine-induced Wistar rat model at 1 mg/kg, po measured after 1 hr; assay type: ADME, organism-based; conditions: in vivo
In short: (§3)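 Plasma sampled 1 h after oral dosing in satellite animals (N=2/dose) given the same dosing solution as the water-maze study (suspension in 0.5% methylcellulose in water); unbound concentration reported as the group average.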

[10] = Unbound plasma concentration in scopolamine-induced Wistar rat model at 0.32 mg/kg, po measured after 1 hr; assay type: ADME, organism-based; conditions: in vivo; in short: as §3
[11] = Unbound brain concentration in amphetamine-induced C57BL/6J mouse model of hyperlocomotion at 3.2 mg/kg, sc measured after 1 hr; assay type: ADME, organism-based; conditions: in vivo
In short: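 Satellite PK animals from the mouse aLMA study, N=2/dose. Dosed subcutaneously with a solution in 5/15/80 DMSO/Solutol/water. Plasma and brain were sampled at T = 1 h.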

[12] = tested on: Mus musculus; test: Reversal of amphetamine-induced hyperlocomotion in C57BL/6J mouse at 1 mg/kg, sc incubated for 30 mins followed by addition of amphetamine measured after 90 mins; assay type: functional, organism-based; conditions: time 120.0 min
In short: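 The compound was given sc as a solution in 5/15/80 DMSO/Solutol/water, and amphetamine-induced locomotor activity was compared with vehicle. Plasma and brain exposure came from a satellite group (N=2/dose) sampled at 1 h after the same dosing.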

[13] = Positive allosteric modulation of muscarinic M2/M3 receptor in Hartley guinea pig ileum assessed as increase in donepezil-induced stimulation of contraction in presence of mAChR antagonist atropine; assay type: tissue-based, Cavia porcellus
In short: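 PAM mode used guinea pig ileum in a tissue bath. Contraction concentration–response curves were run in the presence of an EC20 of donepezil, with or without atropine.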

[14] = target: T1, Muscarinic acetylcholine receptor M4 (Homo sapiens, UniProt P08173); test: Positive allosteric modulation of human recombinant muscarinic M4 receptor stably expressed in HEK cells assessed as increase in ACh-induced cAMP accumulation up to 10 uM measured after 10 mins by GloSensor cAMP Assay; assay type: cell-based
T1 sequence (P08173 whole entry): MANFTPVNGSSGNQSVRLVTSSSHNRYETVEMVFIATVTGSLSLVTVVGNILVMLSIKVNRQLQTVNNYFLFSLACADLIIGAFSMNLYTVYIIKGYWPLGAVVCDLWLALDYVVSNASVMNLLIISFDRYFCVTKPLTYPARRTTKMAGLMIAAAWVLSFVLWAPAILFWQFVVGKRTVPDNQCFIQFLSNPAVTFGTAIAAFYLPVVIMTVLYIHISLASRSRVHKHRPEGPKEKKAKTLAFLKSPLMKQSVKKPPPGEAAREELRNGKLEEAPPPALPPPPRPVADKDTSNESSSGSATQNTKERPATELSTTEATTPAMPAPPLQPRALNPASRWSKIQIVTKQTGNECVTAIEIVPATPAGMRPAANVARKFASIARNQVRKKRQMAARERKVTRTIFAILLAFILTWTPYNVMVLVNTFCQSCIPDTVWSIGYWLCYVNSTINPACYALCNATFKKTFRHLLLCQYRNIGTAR

[15] = target: T2, Muscarinic acetylcholine receptor M2 (Homo sapiens, UniProt P08172); test: Positive allosteric modulation of human recombinant muscarinic M2 receptor stably expressed in HEK cells assessed as increase in ACh-induced cAMP accumulation up to 10 uM measured after 10 mins by GloSensor cAMP Assay; assay type: cell-based
T2 sequence (P08172 whole entry): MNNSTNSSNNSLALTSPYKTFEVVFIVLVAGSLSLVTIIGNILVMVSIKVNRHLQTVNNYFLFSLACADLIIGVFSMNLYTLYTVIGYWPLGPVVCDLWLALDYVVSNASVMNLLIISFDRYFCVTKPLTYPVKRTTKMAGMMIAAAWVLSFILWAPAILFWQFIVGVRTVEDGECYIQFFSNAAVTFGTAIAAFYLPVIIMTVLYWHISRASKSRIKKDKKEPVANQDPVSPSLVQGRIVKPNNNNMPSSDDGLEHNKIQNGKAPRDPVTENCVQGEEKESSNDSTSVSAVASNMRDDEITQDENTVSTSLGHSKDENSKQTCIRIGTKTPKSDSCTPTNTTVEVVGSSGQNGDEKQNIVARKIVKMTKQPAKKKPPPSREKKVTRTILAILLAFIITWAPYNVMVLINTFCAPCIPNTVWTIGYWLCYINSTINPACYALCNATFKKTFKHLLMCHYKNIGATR

[16] = Ratio of AUC monkey brain to fAUC in monkey plasma; assay type: ADME, cell-free, Macaca mulatta; conditions: rhesus monkey, in vivo
[17] = Ratio of AUC in rat brain to fAUC in rat plasma; assay type: ADME, cell-free; conditions: in vivo
[18] = Ratio of fAUC in C57BL/6 mouse brain to plasma; assay type: ADME, cell-free; conditions: brain and plasma, read-out: Ratio AUC
[19] = tested on: MDR1 (P-gp); test: Efflux ratio of permeability across basolateral to apical side over apical to basolateral side in dog MDCK-MDR1 cells; assay type: ADME, cell-based, Canis lupus familiaris
[20] = target: Muscarinic acetylcholine receptor M3 (Homo sapiens, UniProt P20309); test: Positive allosteric modulation of human recombinant muscarinic M3 receptor stably expressed in CHO cells assessed as increase in Ach-induced accumulation of intracellular calcium level upto 10 uM incubated for 10 mins followed by addition of Ach at EC20 concentration by Fluo-8AM dye based FLIPR TETRA method
Muscarinic acetylcholine receptor M3, sequence (P20309 whole entry): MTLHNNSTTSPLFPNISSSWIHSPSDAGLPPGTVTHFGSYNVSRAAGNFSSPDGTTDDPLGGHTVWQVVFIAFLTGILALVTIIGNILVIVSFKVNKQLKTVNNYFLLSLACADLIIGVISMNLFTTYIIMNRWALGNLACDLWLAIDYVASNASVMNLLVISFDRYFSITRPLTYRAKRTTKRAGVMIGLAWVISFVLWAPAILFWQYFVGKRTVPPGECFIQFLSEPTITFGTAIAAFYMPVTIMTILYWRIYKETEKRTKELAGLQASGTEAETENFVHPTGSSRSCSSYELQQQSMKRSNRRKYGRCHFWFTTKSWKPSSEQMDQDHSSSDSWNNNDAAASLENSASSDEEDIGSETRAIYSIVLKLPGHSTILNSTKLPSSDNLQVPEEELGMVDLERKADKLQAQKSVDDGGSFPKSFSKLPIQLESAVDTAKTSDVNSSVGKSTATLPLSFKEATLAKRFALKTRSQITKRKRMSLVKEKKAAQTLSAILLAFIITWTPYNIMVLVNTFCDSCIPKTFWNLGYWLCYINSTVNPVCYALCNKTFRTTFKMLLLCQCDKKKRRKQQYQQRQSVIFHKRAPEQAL

fAUC [4]: 5.861 µM·h
fCmax [5]: 169 nM
fAUC [6]: 9.768 µM·h
fCmax [7]: 1221 nM
fCmax [8]: 195 nM
Cp(f) [9]: 19.6 nM
Cp(f) [10]: 3.7 nM
Drug uptake(free) [11]: 85.2 nM
Activity [13]: Not Active
Activity [14]: Not Active
Activity [15]: Not Active
Ratio AUC [16]: 0.41
Ratio AUC [17]: 0.36
Kp uu [18]: 0.34
efflux ratio [19]: 1.3
Activity [20]: Not Active
Compound: Cc1cnc(C(=O)N[C@H]2CCOC[C@@H]2O)cc1Cc1ccc(-c2cscn2)cc1
Activity [1]: Toxic
Activity [2]: Toxic
Activity [3]: Toxic
Activity [12]: Active

Reference: ChEMBL document CHEMBL4715734, “Discovery of the Potent and Selective M1 PAM-Agonist N-[(3R,4S)-3-Hydroxytetrahydro-2H-pyran-4-yl]-5-methyl-4-[4-(1,3-thiazol-4-yl)benzyl]pyridine-2-carboxamide (PF-06767832): Evaluation of Efficacy and Cholinergic Side Effects” (J Med Chem, 2016)
